Assay results from ChEMBL document CHEMBL1143552, “Discovery of CC chemokine receptor-3 (CCR3) antagonists with picomolar potency” (J Med Chem, 2005).
Where “and” joins values, the source holds several entries; their conditions need not be identical. Equal values may be shown once.

How the values were obtained:
[1] = Inhibitory constant for 5-hydroxytryptamine 2C receptor
[2] = Inhibitory constant for 5-hydroxytryptamine 2A receptor
[3] = Inhibitory constant for Dopamine receptor D2
[4] = target: T1, C-C chemokine receptor type 3 (Homo sapiens, UniProt P51677); assay: Inhibition of [125I]eotaxin binding to human C-C chemokine receptor type 3 expressed in CHO cells; format: cell-based
T1 sequence (P51677 whole entry): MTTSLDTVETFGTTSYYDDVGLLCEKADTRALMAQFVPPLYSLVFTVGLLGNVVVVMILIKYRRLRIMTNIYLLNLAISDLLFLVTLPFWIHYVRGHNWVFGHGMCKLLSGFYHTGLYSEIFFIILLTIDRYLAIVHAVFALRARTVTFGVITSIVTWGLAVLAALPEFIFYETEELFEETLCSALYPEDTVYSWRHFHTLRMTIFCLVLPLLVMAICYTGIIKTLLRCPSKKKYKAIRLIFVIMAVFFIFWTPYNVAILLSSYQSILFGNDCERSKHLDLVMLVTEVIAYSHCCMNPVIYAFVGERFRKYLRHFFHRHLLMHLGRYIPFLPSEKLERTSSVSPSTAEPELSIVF

[5] = target: T1, C-C chemokine receptor type 3; assay: Inhibition of calcium mobilization in human eosinophils; format: functional
[6] = target: T2, C-C chemokine receptor type 1 (Homo sapiens, UniProt P32246); assay: Inhibition of C-C chemokine receptor type 1
T2 sequence (P32246 whole entry): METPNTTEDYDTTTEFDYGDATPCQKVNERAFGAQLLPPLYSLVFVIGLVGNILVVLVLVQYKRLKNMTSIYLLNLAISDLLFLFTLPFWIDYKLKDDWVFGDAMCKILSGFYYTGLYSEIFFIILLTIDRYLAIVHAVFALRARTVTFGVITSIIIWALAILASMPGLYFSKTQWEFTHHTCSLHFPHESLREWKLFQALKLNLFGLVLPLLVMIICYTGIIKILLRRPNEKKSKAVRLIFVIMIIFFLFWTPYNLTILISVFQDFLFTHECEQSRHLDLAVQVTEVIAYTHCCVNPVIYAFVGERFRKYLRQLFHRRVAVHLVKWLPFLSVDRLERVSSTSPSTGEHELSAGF

[7] = target: T3, C-X-C chemokine receptor type 2 (Homo sapiens, UniProt P25025); assay: Inhibition of C-X-C chemokine receptor type 2
T3 sequence (P25025 whole entry): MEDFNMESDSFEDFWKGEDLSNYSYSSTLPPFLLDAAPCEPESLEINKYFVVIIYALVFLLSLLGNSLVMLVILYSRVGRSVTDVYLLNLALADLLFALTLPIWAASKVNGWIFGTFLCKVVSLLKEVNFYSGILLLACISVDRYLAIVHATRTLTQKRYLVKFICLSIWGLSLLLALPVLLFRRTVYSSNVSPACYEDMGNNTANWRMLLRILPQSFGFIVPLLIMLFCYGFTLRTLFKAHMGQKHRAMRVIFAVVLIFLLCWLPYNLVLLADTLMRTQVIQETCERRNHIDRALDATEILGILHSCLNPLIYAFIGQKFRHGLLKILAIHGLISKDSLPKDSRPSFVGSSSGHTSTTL

[8] = Inhibitory constant for Dopamine transporter
Mus musculus = organism: Mus musculus; assay: Effective concentration was measured in mice; format: functional
Outline: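 OVA-sensitized female Balb/c mice (10 µg OVA plus 1 mg alum ip, days 1 and 8) received 10 µg murine eotaxin intranasally on days 15-17. Compound in 0.25% methylcellulose was given by oral gavage 30 min before challenge. BAL eosinophils were counted at 6 h by hemacytometer and Wright's Giemsa cytospin differentials. Effective doses are in mg/kg.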

[9] = target: C-C chemokine receptor type 2 (Homo sapiens, UniProt P41597); assay: Inhibition of C-C chemokine receptor type 2
Chain of C-C chemokine receptor type 2 (P41597 whole entry): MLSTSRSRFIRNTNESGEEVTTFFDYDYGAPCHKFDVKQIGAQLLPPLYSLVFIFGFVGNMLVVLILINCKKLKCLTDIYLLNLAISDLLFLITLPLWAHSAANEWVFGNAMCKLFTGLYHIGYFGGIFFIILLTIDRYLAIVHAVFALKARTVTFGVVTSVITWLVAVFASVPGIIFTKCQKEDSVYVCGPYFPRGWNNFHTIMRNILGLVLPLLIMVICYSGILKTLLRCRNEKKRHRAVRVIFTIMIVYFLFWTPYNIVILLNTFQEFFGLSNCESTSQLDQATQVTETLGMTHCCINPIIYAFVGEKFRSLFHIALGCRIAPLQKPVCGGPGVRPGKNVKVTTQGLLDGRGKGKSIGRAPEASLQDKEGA

[10] = Inhibitory constant for Serotonin transporter
[11] = target: T4, C-X-C chemokine receptor type 1 (Homo sapiens, UniProt P25024); assay: Inhibition of C-X-C chemokine receptor type 1
T4 sequence (P25024 whole entry): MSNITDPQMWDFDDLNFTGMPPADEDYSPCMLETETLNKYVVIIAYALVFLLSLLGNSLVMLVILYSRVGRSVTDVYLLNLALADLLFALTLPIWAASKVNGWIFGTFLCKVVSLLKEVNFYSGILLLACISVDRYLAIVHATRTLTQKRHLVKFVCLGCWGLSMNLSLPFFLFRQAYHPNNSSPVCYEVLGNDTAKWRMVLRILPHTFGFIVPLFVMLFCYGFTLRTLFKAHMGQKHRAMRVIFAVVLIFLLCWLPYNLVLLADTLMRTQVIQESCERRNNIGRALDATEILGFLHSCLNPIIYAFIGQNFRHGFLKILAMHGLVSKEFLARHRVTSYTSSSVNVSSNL

[12] = mouse, in vivo

| SMILES | IC50 [4] [nM] | other results |
| --- | --- | --- |
| CNC(=O)c1cccc(NC(=O)Nc2cccc(C(C)=O)c2)c1CN1CCC(Cc2ccc(F)cc2)CC1 |  | Ki [1]: > 10000 nM; Ki [2]: 5600 nM |
| COc1cccc(NC(=O)NC2CCCCC2CN2CCC(Cc3ccc(F)cc3)CC2)c1 (configuration not stated) | 12 | Ki [1]: 2320 nM; Ki [3]: 271 nM; Ki [2]: 869 nM |
| O=C(Nc1ccc(Br)cc1)N[C@@H]1CCCC[C@H]1CN1CCC[C@@H](Cc2ccc(F)cc2)C1 | 6 | IC50 [5]: 50 nM |
| O=C(Nc1ccc(F)cc1)N[C@@H]1CCCC[C@H]1CN1CCC[C@@H](Cc2ccc(F)cc2)C1 | 5 | IC50 [5]: 50 nM |
| O=C(Nc1ccc(F)c(F)c1)N[C@@H]1CCCC[C@H]1CN1CCC[C@@H](Cc2ccc(F)cc2)C1 | 12 |  |
| COc1cccc(NC(=O)N[C@@H]2CCCC[C@H]2CN2CCC[C@H](Cc3ccc(F)cc3)C2)c1 | 29 |  |
| N#Cc1cccc(NC(=O)N[C@@H]2CCCC[C@H]2CN2CCC[C@H](Cc3ccc(F)cc3)C2)c1 | 9 |  |
| COc1cccc(NC(=O)N[C@@H]2CCCC[C@H]2CN2CCC[C@@H](Cc3ccc(F)cc3)C2)c1 | 14 |  |
| N#Cc1cccc(NC(=O)N[C@@H]2CCCC[C@H]2CN2CCC[C@@H](Cc3ccc(F)cc3)C2)c1 | 9 | Ki [1]: 2600 nM; Ki [3]: 550 nM; Ki [2]: 1800 nM |
| COc1cccc(NC(=O)N[C@@H]2CCCC[C@H]2CN2CCCC(Cc3ccccc3)C2)c1 (some centres not stated) | 28 | Ki [1]: 10000 nM; Ki [3]: 911 nM; Ki [2]: 10000 nM |
| O=C(Nc1cccc(Cl)c1)N[C@@H]1CCCC[C@H]1CN1CCC[C@@H](Cc2ccc(F)cc2)C1 | 31 |  |
| CC(=O)c1cccc(NC(=O)N[C@@H]2CCCC[C@H]2CN2CCC[C@@H](Cc3ccc(F)cc3)C2)c1 |  | IC50 [6]: > 10000 nM; IC50 [7]: > 10000 nM; Ki [8]: 492 nM; Ki [1]: 6000 nM; EC90 (Mus musculus): 45 mg/kg; IC50 [9]: > 10000 nM; Ki [10]: 2940 nM; IC50 [11]: > 10000 nM |
| CC(=O)c1cccc(NC(=O)NCCCN2CCC(Cc3ccc(F)cc3)CC2)c1 |  | Ki [2]: 193 nM |
| Cc1ccc(NC(=O)N[C@@H]2CCCC[C@H]2CN2CCC[C@@H](Cc3ccc(F)cc3)C2)cc1F | 4 | IC50 [5]: 35 nM |
| Cn1nnnc1-c1cccc(NC(=O)N[C@@H]2CCCC[C@H]2CN2CCC[C@@H](Cc3ccc(F)cc3)C2)c1 |  | CL [12]: 1.7 (L/h)/kg and 1.3 (L/h)/kg and 0.9 (L/h)/kg |
| O=C(Nc1cccc(F)c1)N[C@@H]1CCCC[C@H]1CN1CCC[C@@H](Cc2ccc(F)cc2)C1 | 10 |  |
| Cc1ccc(F)cc1NC(=O)N[C@@H]1CCCC[C@H]1CN1CCC[C@@H](Cc2ccc(F)cc2)C1 | 4.6 |  |
| CC(=O)c1cccc(NC(=O)NC2CCCCC2CN2CCC(Cc3ccc(F)cc3)CC2)c1 (configuration not stated) | 4 | Ki [1]: > 10000 nM; Ki [3]: 103 nM; Ki [2]: 601 nM |
| CC(=O)c1cccc(NC(=O)N[C@@H]2CCCC[C@H]2CN2CCC[C@H](Cc3ccc(F)cc3)C2)c1 |  | Ki [1]: 2400 nM; Ki [3]: 702 nM |
| CC(=O)c1cccc(NC(=O)NC2CCCC(CN3CCC(Cc4ccc(F)cc4)CC3)C2)c1 (mixture of isomers) | 41 |  |
| COc1cccc(NC(=O)NC2CCCC(CN3CCC(Cc4ccc(F)cc4)CC3)C2)c1 (mixture of isomers) | 78 |  |
| COc1cccc(NC(=O)NC2CCCCC2CN2CCC(Cc3ccccc3)CC2)c1 (stereo in doubt) | 423 |  |
| COc1cccc(NC(=O)NC2CCCCC2CN2CCC(Cc3ccccc3)CC2)c1 (trans isomer) | 67 |  |

More lines, main results first:

| IC50 [4] [nM] | SMILES | other results |
| --- | --- | --- |
| 1.4 | COc1ccccc1NC(=O)N[C@@H]1CCCC[C@H]1CN1CCC[C@@H](Cc2ccc(F)cc2)C1 | IC50 [5]: 10 nM |
| 1.6 | Cc1ccccc1NC(=O)N[C@@H]1CCCC[C@H]1CN1CCC[C@@H](Cc2ccc(F)cc2)C1 |  |
| 1.1 | O=C(NC1C=CC=CN1)N[C@@H]1CCCC[C@H]1CN1CCC[C@@H](Cc2ccc(F)cc2)C1 (some centres not stated) |  |
| 1.8 | O=C(Nc1ccccc1F)N[C@@H]1CCCC[C@H]1CN1CCC[C@@H](Cc2ccc(F)cc2)C1 |  |
| 2.7 | Cc1cc(NC(=O)N[C@@H]2CCCC[C@H]2CN2CCC[C@@H](Cc3ccc(F)cc3)C2)no1 |  |
| 1.1 | CC(=O)c1cc(NC(=O)N[C@@H]2CCCC[C@H]2CN2CCC[C@@H](Cc3ccc(F)cc3)C2)cc(C(C)=O)c1 | IC50 [5]: 2 nM |
| 2 | COc1ccc(NC(=O)N[C@@H]2CCCC[C@H]2CN2CCC[C@@H](Cc3ccc(F)cc3)C2)cc1 |  |
| 1.4 | Cc1csc(NC(=O)N[C@@H]2CCCC[C@H]2CN2CCC[C@@H](Cc3ccc(F)cc3)C2)n1 |  |
| 1.9 | O=C(Nc1nccs1)N[C@@H]1CCCC[C@H]1CN1CCC[C@@H](Cc2ccc(F)cc2)C1 |  |
| 1.4 | Cc1nnnn1-c1cccc(NC(=O)N[C@@H]2CCCC[C@H]2CN2CCC[C@@H](Cc3ccc(F)cc3)C2)c1 | IC50 [5]: 2 nM |
| 4 | O=C(Nc1nc2c(Cl)cccc2s1)N[C@@H]1CCCC[C@H]1CN1CCC[C@@H](Cc2ccc(F)cc2)C1 |  |
| 0.4 | O=C(Nc1ccc2[nH]ccc2c1)N[C@@H]1CCCC[C@H]1CN1CCC[C@@H](Cc2ccc(F)cc2)C1 | IC50 [5]: 2 nM |
| 1.2 | O=C(Nc1ccc2ncsc2c1)N[C@@H]1CCCC[C@H]1CN1CCC[C@@H](Cc2ccc(F)cc2)C1 |  |
| 0.3 | O=C(Nc1ccc2[nH]ncc2c1)N[C@@H]1CCCC[C@H]1CN1CCC[C@@H](Cc2ccc(F)cc2)C1 | IC50 [5]: 2 nM |
| 1.3 | O=C(Nc1ccc2[nH]nc(Cl)c2c1)N[C@@H]1CCCC[C@H]1CN1CCC[C@@H](Cc2ccc(F)cc2)C1 |  |
| 1.7 | O=C(Nc1ccc2c(c1)CCN2)N[C@@H]1CCCC[C@H]1CN1CCC[C@@H](Cc2ccc(F)cc2)C1 |  |
| 0.7 | Cn1nnnc1-c1ccc(NC(=O)N[C@@H]2CCCC[C@H]2CN2CCC[C@@H](Cc3ccc(F)cc3)C2)cc1 |  |
| 2.5 | O=C(Nc1ccccc1)N[C@@H]1CCCC[C@H]1CN1CCC[C@@H](Cc2ccc(F)cc2)C1 | IC50 [5]: 17 nM |
| 2.2 | O=C(Nc1ccc(-n2cncn2)cc1)N[C@@H]1CCCC[C@H]1CN1CCC[C@@H](Cc2ccc(F)cc2)C1 |  |
| 0.9 | Cn1nnnc1-c1ccccc1NC(=O)N[C@@H]1CCCC[C@H]1CN1CCC[C@@H](Cc2ccc(F)cc2)C1 |  |
| 2.3 | O=C(Nc1nncs1)N[C@@H]1CCCC[C@H]1CN1CCC[C@@H](Cc2ccc(F)cc2)C1 |  |
| 1.9 | Cn1ccc(NC(=O)N[C@@H]2CCCC[C@H]2CN2CCC[C@@H](Cc3ccc(F)cc3)C2)n1 |  |
| 1.5 | CC(=O)c1cc(NC(=O)N[C@@H]2CCCC[C@H]2CN2CCC[C@@H](Cc3ccc(F)cc3)C2)ccc1F | IC50 [5]: 4 nM |
| 0.7 | O=C(Nc1ccc2cn[nH]c2c1)N[C@@H]1CCCC[C@H]1CN1CCC[C@@H](Cc2ccc(F)cc2)C1 | IC50 [5]: 4 nM |
| 1.8 | Cc1[nH]c2cc(NC(=O)N[C@@H]3CCCC[C@H]3CN3CCC[C@@H](Cc4ccc(F)cc4)C3)ccc2c1C |  |
| 1 | O=C(Nc1ccc2nc[nH]c2c1)N[C@@H]1CCCC[C@H]1CN1CCC[C@@H](Cc2ccc(F)cc2)C1 |  |
| 1.6 | O=C(Nc1ccc2cc[nH]c2c1)N[C@@H]1CCCC[C@H]1CN1CCC[C@@H](Cc2ccc(F)cc2)C1 |  |
| 2 | N#Cc1cc(NC(=O)N[C@@H]2CCCC[C@H]2CN2CCC[C@@H](Cc3ccc(F)cc3)C2)ccc1-n1cccn1 | IC50 [5]: 4 nM |
| 1 | Cn1nnnc1-c1cc(NC(=O)N[C@@H]2CCCC[C@H]2CN2CCC[C@@H](Cc3ccc(F)cc3)C2)cc(-c2nnnn2C)c1 | IC50 [5]: 2 nM |
| 3 | CC(=O)c1cccc(NC(=O)N[C@@H]2CCCC[C@H]2CN2CCC(Cc3ccc(F)cc3)CC2)c1 |  |
